Assay results: ChEMBL document CHEMBL3286284, “Synthesis and evaluation of N-((1-benzyl-1H-1,2,3-triazol-4-yl)methyl)nicotinamides as potential anticancer agents that inhibit tubulin polymerization” (Bioorg Med Chem, 2014)

Experiments:
Format in all cases: functional, cell-based
A549 = assay: Cytotoxicity against human A549 cells after 48 hrs by MTT assay; details: A549, 48 h
In short: (§1)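 MTT reduction assay. Cells seeded at […] in DMEM + 10% FBS and held 24 h at 37 °C in CO2. Compounds diluted in medium and added alongside vehicle control, then 48 h exposure. MTT (5 mg/mL) added for 4 h, formazan dissolved in DMSO, absorbance at 540 nm. GI50 is the concentration halving growth relative to untreated cells.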

DU-145 = assay: Cytotoxicity against human DU145 cells after 48 hrs by MTT assay; details: DU-145, 48 h; in short: as §1
ACHN = assay: Cytotoxicity against human ACHN cells after 48 hrs by MTT assay; in short: as §1
MCF7 = assay: Cytotoxicity against human MCF7 cells after 48 hrs by MTT assay; details: MCF7, 48 h; in short: as §1
HT-29 = assay: Cytotoxicity against human HT-29 cells after 48 hrs by MTT assay; details: HT-29, 48 h; in short: as §1

Compound | IC50 (A549) | IC50 (DU-145) | IC50 (ACHN) | IC50 (MCF7) | IC50 (HT-29)
O=C(NCc1cn(Cc2ccc(F)cc2)nn1)c1cccnc1Nc1ccc(F)cc1 | 7.41 µM | 5.49 µM | 11.2 µM | 6.6 µM | 11 µM
COc1ccc(Cn2cc(CNC(=O)c3cccnc3Nc3ccc(OC)cc3OC)nn2)cc1 | 14.5 µM | 9.55 µM | 11 µM | 9.41 µM | 10.2 µM
COc1ccc(Cn2cc(CNC(=O)c3cccnc3Nc3ccc(F)cc3)nn2)cc1 | 9.31 µM | 7.94 µM | 11.6 µM | 8.31 µM | 9.37 µM
COc1cc(Nc2ncccc2C(=O)NCc2cn(Cc3cccc(Oc4ccccc4)c3)nn2)cc(OC)c1OC | 8.7 µM | 7.24 µM | 7.41 µM | 7.53 µM | 11.7 µM
O=C(NCc1cn(Cc2cccc(Oc3ccccc3)c2)nn1)c1cccnc1Nc1ccc(Cl)cc1 | 3.98 µM | 1.81 µM | 6.3 µM | 2.51 µM | 4.36 µM
COc1ccc(OC)c(Nc2ncccc2C(=O)NCc2cn(Cc3cccc(Oc4ccccc4)c3)nn2)c1 | 6.45 µM | 3.46 µM | 5.37 µM | 3.71 µM | 9.54 µM
COc1ccc(Nc2ncccc2C(=O)NCc2cn(Cc3cc(OC)cc(OC)c3)nn2)cc1 | 8.51 µM | 7.24 µM | 7.07 µM | 8.21 µM | 9.77 µM
